The values below come from ChEMBL document CHEMBL4396879, “Conjugation of Short Peptides to Dibenzodiazepinone-Type Muscarinic Acetylcholine Receptor Ligands Determines M2R Selectivity” (J Med Chem, 2019).

Data set [1] addresses T1, Muscarinic acetylcholine receptor M1 (Homo sapiens, UniProt P11229).
T1 sequence (P11229 whole entry): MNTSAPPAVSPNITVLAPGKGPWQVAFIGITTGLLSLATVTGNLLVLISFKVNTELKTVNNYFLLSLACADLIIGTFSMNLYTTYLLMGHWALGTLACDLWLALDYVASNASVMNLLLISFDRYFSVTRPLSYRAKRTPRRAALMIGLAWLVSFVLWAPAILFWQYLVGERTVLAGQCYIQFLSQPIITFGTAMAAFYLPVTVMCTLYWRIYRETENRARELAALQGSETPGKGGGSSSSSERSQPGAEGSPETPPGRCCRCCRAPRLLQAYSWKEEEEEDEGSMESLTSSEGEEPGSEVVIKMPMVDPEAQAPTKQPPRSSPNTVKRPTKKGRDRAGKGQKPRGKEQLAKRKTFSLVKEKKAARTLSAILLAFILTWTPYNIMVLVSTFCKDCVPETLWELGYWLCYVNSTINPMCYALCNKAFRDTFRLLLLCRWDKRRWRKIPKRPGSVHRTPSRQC
As to the kind of experiment: Displacement of [3H]-NMS from human muscarinic M1 receptor expressed in CHO-K9 cells after 3 hrs by microbeta2 scintillation counting method. The data set is classed as cell-based. A digest of the protocol: (§1)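 [3H]NMS competition binding on intact CHO-hMxR cells in L15 medium with 1% BSA, 3 h at 22 ± 1 °C with gentle shaking. [3H]NMS was 0.2 nM (M1, M2, M3), 0.1 nM (M4) or 0.3 nM (M5). […] Cells were lysed in urea/acetic acid/Triton and counted by liquid scintillation. Ki from Cheng-Prusoff. Triplicates, ≥3 experiments.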

Data set [2] has as its target T2, Muscarinic acetylcholine receptor M2 (Homo sapiens, UniProt P08172).
T2 sequence (P08172 whole entry): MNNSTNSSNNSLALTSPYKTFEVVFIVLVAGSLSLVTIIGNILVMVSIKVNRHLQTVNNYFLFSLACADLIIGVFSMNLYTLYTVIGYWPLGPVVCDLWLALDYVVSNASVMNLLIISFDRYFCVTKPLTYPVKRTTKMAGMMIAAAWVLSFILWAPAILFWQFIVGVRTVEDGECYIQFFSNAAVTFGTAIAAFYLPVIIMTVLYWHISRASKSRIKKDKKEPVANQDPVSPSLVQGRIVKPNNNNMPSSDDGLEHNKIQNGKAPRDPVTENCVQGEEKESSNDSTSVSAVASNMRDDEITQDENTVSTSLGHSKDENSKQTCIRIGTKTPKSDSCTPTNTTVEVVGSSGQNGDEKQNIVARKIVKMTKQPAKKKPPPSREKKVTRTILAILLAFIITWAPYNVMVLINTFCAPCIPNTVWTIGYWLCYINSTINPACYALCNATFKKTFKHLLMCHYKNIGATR
The data set is described as follows: Displacement of [3H]-NMS from human muscarinic M2 receptor expressed in CHO-K9 cells after 3 hrs by microbeta2 scintillation counting method. Type of data set: cell-based. A digest of the protocol:
as §1
(In general: Displacement assays read how much labelled ligand stays bound in the presence of the test substance.)

Data set [3] addresses Muscarinic acetylcholine receptor M3 (Homo sapiens, UniProt P20309). The data set is described as follows: Displacement of [3H]-NMS from human muscarinic M3 receptor expressed in CHO-K9 cells after 3 hrs by microbeta2 scintillation counting method. Type of data set: cell-based. A digest of the protocol:
as §1

In data set [4] the target is T3, Muscarinic acetylcholine receptor M4 (Homo sapiens, UniProt P08173).
T3 sequence (P08173 whole entry): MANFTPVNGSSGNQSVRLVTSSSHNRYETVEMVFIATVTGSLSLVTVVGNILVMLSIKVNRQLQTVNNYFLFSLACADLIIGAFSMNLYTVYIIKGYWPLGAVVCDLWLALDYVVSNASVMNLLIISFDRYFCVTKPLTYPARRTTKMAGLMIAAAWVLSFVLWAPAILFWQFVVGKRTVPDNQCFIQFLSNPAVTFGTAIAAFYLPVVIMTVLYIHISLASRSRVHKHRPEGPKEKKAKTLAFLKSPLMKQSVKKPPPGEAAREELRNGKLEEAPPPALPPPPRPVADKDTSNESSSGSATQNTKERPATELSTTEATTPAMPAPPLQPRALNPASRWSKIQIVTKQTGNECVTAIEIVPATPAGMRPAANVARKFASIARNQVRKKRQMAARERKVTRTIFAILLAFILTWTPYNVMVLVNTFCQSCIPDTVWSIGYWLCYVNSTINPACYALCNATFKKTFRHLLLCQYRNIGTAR
The data set is described as follows: Displacement of [3H]-NMS from human muscarinic M4 receptor expressed in CHO-K9 cells after 3 hrs by microbeta2 scintillation counting method. The data set is classed as cell-based. Put shortly:
as §1

Data set [5] addresses Muscarinic acetylcholine receptors; M1 & M2 (Homo sapiens) (UniProt P11229+P08172). The data set is described as follows: Selectivity ratio of Ki for human muscarinic M1 receptor expressed in CHO-K9 cells to Ki for human muscarinic M2 receptor expressed in CHO-K9 cells. Type of data set: cell-based. Put shortly: (§2)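 Ratio of mean Ki values. Each Ki came from an individual [3H]NMS competition experiment at the given CHO-hMxR subtype, converting IC50 to Ki by Cheng-Prusoff before averaging.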

Data set [6] addresses Muscarinic acetylcholine receptor M2 and M4 (Homo sapiens) (UniProt P08173+P08172). The data set is described as follows: Selectivity ratio of Ki for human muscarinic M4 receptor expressed in CHO-K9 cells to Ki for human muscarinic M2 receptor expressed in CHO-K9 cells. Type of data set: cell-based. Put shortly:
as §2

In data set [7] the target is Muscarinic acetylcholine receptor M2 and M5 (Homo sapiens) (UniProt P08172+P08912). The data set is described as follows: Selectivity ratio of Ki for human muscarinic M5 receptor expressed in CHO-K9 cells to Ki for human muscarinic M2 receptor expressed in CHO-K9 cells. Type of data set: cell-based. A digest of the protocol:
as §2

In data set [8] the target is T4, Muscarinic acetylcholine receptor M2 (Homo sapiens) (UniProt P08172).
T4 sequence (whole entry): T2 sequence (P08172 whole entry)
As to the kind of experiment: (§3) Antagonist activity at human muscarinic M2 receptor expressed in HEK293 cells co-expressing HA-Galphaq/i5 assessed as inhibition of carbachol-induced IP1 accumulation pre-incubated for 30 mins followed by carbachol addition and measured after 1 hr by HTRF assay. The data set is classed as functional, cell-based. A digest of the protocol:
(§4)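 HEK-293 cells transiently cotransfected (receptor plus HA-tagged Gαqi5), detached after 1 day and seeded at 10,000 cells/well for 24 h at 37 °C. Duplicates.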
(Time-resolved FRET reads energy transfer from a long-lived donor to a nearby acceptor.)

In data set [9] the target is T2, Muscarinic acetylcholine receptor M2. Described as §3. The data set is classed as functional, cell-based. Put shortly:
as §4

Data set [10] can be described thus: Stability of the compound in human plasma used as 1:2 ratio of plasma to pH 7.4 PBS assessed as intact compound at 100 uM incubated for 6 hr […]. Type of data set: ADME, cell-free. To be noted: plasma diluted with PBS (1:2), read-out: Stability.
Data set [11] can be described thus: Stability of the compound in human plasma used as 1:2 ratio of plasma to pH 7.4 PBS assessed as intact compound at 100 uM incubated for 24 hr […]. To be noted: plasma diluted with PBS (1:2), read-out: Stability. Type of data set: ADME, cell-free.
The target of data set [12] is T2, Muscarinic acetylcholine receptor M2. The data set is described as follows: Competitive displacement of [3H]-NMS from human muscarinic M2 receptor expressed in CHO-K9 cells using 0.2 nM [3H]-NMS after 3 hrs by microbeta2 scintillation counting method. The data set is classed as cell-based. Put shortly: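 Intact CHO-hM2R cells (90-100% confluent) incubated 3 h at 22 ± 1 °C in L15 medium with 1% BSA and 0.2 nM [3H]NMS. […] Cells were lysed in urea/acetic acid/Triton-X-100 and radioactivity was counted. Ki via Cheng-Prusoff.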

The target of data set [13] is T4, Muscarinic acetylcholine receptor M2 (Homo sapiens). The data set is described as follows: Competitive displacement of [3H]-NMS from human muscarinic M2 receptor expressed in CHO-K9 cells using 2 nM [3H]-NMS after 3 hrs by microbeta2 scintillation counting method relative to control. The data set is classed as cell-based. Put shortly: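 Intact CHO-hM2R cells incubated at 22 °C with a high [3H]NMS concentration (2 nM). […] Curves were fitted by four-parameter logistic fits. Mean ± SEM from ≥4 experiments in triplicate.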

Sequence of Muscarinic acetylcholine receptor M2 and M5 (Homo sapiens) (P08912 whole entry, looked up, one chain of several): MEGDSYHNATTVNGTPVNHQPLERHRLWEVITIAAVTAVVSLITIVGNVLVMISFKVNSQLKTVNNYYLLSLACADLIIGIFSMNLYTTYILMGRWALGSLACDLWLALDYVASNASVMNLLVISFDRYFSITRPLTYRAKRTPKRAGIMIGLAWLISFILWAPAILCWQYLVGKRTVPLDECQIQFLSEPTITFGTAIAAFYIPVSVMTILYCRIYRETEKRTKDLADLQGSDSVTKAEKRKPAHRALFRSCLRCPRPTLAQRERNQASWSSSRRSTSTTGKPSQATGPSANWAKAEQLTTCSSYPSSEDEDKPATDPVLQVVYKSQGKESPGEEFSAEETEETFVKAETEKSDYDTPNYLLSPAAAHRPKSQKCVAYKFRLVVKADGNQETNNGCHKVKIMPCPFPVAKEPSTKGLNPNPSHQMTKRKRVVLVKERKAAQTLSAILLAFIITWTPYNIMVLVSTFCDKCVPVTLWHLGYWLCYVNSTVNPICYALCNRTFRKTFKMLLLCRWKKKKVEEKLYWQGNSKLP
Sequence of Muscarinic acetylcholine receptor M3 (P20309 whole entry): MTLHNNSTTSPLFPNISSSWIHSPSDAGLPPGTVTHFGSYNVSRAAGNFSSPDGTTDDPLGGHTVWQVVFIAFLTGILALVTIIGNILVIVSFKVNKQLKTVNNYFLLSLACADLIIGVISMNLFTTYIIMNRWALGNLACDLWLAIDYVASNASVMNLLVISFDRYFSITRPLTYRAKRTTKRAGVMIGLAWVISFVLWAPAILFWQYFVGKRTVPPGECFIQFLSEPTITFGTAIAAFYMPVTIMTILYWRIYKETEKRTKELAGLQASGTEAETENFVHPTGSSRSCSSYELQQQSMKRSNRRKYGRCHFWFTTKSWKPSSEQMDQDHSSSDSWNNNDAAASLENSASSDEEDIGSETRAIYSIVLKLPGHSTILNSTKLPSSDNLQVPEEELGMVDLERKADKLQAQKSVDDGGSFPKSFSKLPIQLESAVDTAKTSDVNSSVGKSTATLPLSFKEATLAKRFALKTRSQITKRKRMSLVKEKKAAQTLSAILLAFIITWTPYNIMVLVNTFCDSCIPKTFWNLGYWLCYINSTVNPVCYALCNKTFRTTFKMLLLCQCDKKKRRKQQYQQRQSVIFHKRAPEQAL

For orientation: Ki means the dissociation constant of the complex between target and ligand, obtained from inhibition or displacement. A high value points to weaker binding. As a reminder, the IC50 is the midpoint of a concentration-inhibition curve. For `CC(=O)N[C@@H](CCCCN)C(=O)N[C@@H](C)C(=O)N[C@@H](CCCNC(=N)N)C(=O)NCCN1CCN(CCCCC2CCN(CC(=O)N3c4ccccc4NC(=O)c4ccccc43)CC2)CC1`, the Ki in [1] is 2.29 nM; in [2], 0.0631 nM; in data set [3], 0.11 µM; in data set [4] it was 2.09 nM; in data set [12], 0.0631 nM. Further, the Ratio Ki was 45 in [5], 40 in [6] and 4900 in data set [7]. Moreover, in [8], the inhibition result is “Dose-dependent effect”. Further, the IC50 in data set [9] was 10.5 nM; in [12], 0.191 nM. For the same compound, the remaining at 6 h, 100 µM in data set [10] is greater than 99%. The remaining at 24 h, 100 µM in [11] is greater than 99%. This compound yielded an Activity in data set [13] greater than 95%.

Take `CC(=O)N[C@@H](CCCCN)C(=O)N[C@@H](CCCNC(=N)N)C(=O)NCCCCC1CCN(CC(=O)N2c3ccccc3NC(=O)c3ccccc32)CC1`: the Ki in data set [1] was 41.7 nM; in data set [2] it was 1.07 nM; in [3] it was 6.76 µM; in data set [4], 61.7 nM; in data set [12], 1.07 nM. Further, the values for the Ratio Ki in [5], in [6] and in data set [7] were 49, 60 and 400, respectively. Further, the inhibition entry in [8] was “Dose-dependent effect”. Also, the IC50 in [9] was 93.3 nM; in data set [12], 3.31 nM. Besides, the remaining at 6 h, 100 µM in data set [10] is greater than 99%. The remaining at 24 h, 100 µM in data set [11] is greater than 99%. In [13], this compound displayed an Activity greater than 95%.
